In ChEMBL document CHEMBL1781995, “Acenaphtho[1,2-b]pyrrole-based selective fibroblast growth factor receptors 1 (FGFR1) inhibitors: design, synthesis, and biological activity” (J Med Chem, 2011) one finds IC50 and inhibition data, which are given here for 1 molecule.

A word on the IC50: it is the midpoint of a concentration-inhibition curve. Low readings indicate greater potency in that assay, high ones weaker potency in that assay.

Test [1] concerns the target Vascular endothelial growth factor receptor 2 (Homo sapiens, UniProt P35968). Put plainly: Inhibition of VEGFR2 expressed in Bac-to-Bac Baculovirus expression system using poly(Glu-Tyr)4:1 as substrate after 60 mins by ELISA. The gist of the method: (§1)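 Wells precoated with 20 μg/mL poly(Glu,Tyr)4:1. Detected with PY99 anti-phosphotyrosine, then HRP anti-mouse IgG and o-phenylenediamine/H2O2; stopped with H2SO4, A490. Duplicates per concentration; IC50 from inhibition curves, at least three independent tests.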
In general terms: ELISA stands for enzyme-linked immunosorbent assay.

In test [2] the target is Mast/stem cell growth factor receptor Kit (Homo sapiens, UniProt P10721). The experiment in a line: Inhibition of c-kit expressed in Bac-to-Bac Baculovirus expression system using poly(Glu-Tyr)4:1 as substrate after 60 mins by ELISA. The gist of the method:
as §1

For test [3], the target named is Macrophage-stimulating protein receptor (Homo sapiens, UniProt Q04912). Put plainly: Inhibition of RON expressed in Bac-to-Bac Baculovirus expression system using poly(Glu-Tyr)4:1 as substrate after 60 mins by ELISA. The gist of the method:
as §1

For another test, the system named is BXPC-3. The experiment in a line: Antiproliferative activity against human BxPC3 cells expressing FGFR after 72 hrs by SRB assay. It is filed as functional, cell-based. Conditions: BXPC-3, 72 h. In short, it runs like this:
(§2)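 Cells seeded and grown 24 h, then exposed to increasing compound concentrations for 72 h without medium change. Fixed with cold 10% TCA 1 h at 4 °C, stained 15 min with 4 mg/mL SRB in 1% acetic acid, rinsed, dye dissolved in 10 mM Tris base, A515 read. Inhibition = (1 − A515treated/A515control)×100; IC50 by Logit method from at least three independent tests.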
A general note: In SRB staining, fixed cells bind dye roughly in proportion to their protein.

Test [4] addresses T1, Fibroblast growth factor receptor 1 (Homo sapiens, UniProt P11362). Put plainly: Inhibition of FGFR1 using poly(Glu-Tyr)4:1 as substrate after 60 mins by ELISA.
For a further test, the system named is T-24. Put plainly: Antiproliferative activity against human T24 cells expressing FGFR after 72 hrs by SRB assay. It is filed as functional, cell-based. The following applies: T-24, 72 h. The gist of the method:
as §2

Test [5] has as its target Fibroblast growth factor receptor 4 (Homo sapiens, UniProt P22455). Put plainly: Inhibition of FGFR4 using poly(Glu-Tyr)4:1 as substrate after 60 mins by ELISA. In short, it runs like this:
as §1

For test [6], the target named is Fibroblast growth factor receptor 3 (Homo sapiens, UniProt P22607). Put plainly: Inhibition of FGFR3 using poly(Glu-Tyr)4:1 as substrate after 60 mins by ELISA. In short, it runs like this: as §1
Sequence of Fibroblast growth factor receptor 3 (P22607 whole entry): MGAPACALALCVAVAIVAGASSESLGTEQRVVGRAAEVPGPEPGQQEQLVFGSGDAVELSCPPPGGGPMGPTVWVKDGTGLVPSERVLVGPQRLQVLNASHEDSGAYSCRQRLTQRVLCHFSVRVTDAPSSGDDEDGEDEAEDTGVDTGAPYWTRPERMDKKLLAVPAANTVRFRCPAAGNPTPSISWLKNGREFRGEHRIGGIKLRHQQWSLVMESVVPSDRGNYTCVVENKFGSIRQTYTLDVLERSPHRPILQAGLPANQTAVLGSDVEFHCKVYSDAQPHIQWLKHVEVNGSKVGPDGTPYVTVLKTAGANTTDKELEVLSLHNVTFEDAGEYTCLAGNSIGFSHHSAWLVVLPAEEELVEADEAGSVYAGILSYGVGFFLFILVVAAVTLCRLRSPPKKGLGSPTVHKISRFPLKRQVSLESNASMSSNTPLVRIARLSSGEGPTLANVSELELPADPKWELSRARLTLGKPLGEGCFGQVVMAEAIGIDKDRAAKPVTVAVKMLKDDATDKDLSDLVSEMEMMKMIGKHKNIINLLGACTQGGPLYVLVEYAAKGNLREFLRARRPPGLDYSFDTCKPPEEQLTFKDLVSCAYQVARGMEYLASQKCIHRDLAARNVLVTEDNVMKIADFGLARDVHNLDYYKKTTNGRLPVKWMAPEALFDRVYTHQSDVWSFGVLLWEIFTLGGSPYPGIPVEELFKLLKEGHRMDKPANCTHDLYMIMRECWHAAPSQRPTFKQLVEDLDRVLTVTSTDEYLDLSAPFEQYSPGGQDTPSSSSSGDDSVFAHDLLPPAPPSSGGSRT
The target of another test is T2, Ephrin type-B receptor 2 (Homo sapiens, UniProt P29323).
T2 sequence (P29323 whole entry): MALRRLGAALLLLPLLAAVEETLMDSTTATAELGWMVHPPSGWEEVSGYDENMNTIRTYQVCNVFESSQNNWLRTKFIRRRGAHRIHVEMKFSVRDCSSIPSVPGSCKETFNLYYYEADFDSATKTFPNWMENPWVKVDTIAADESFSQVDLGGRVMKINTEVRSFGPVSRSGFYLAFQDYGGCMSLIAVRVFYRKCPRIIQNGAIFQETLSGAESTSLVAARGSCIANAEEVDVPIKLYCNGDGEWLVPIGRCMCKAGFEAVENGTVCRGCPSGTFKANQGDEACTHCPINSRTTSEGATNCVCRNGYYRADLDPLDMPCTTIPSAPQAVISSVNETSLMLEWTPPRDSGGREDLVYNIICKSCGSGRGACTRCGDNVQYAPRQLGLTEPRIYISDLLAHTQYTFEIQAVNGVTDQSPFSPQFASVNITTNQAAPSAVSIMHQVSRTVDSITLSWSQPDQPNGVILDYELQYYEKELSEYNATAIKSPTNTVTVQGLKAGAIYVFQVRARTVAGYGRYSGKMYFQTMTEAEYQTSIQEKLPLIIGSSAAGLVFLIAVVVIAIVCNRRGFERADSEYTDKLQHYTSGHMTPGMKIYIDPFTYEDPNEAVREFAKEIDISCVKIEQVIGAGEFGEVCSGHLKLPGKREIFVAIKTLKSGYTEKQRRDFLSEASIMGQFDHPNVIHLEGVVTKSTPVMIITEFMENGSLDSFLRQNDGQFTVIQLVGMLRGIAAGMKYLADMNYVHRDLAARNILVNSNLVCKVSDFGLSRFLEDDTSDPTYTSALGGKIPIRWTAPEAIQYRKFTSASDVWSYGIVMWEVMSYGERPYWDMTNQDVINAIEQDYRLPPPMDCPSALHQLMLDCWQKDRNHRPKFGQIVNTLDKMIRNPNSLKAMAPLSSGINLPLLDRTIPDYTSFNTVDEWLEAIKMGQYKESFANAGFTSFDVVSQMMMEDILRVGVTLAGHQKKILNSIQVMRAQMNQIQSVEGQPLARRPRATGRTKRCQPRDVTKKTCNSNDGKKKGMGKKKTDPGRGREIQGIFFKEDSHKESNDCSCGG
The experiment in a line: Inhibition of EphB2 expressed in Bac-to-Bac Baculovirus expression system using poly(Glu-Tyr)4:1 as substrate after 60 mins by ELISA. In short, it runs like this: as §1

The target in test [7] is Platelet-derived growth factor receptor alpha (Homo sapiens, UniProt P16234). The experiment in a line: Inhibition of PDGFRalpha using poly(Glu-Tyr)4:1 as substrate after 60 mins by ELISA. The gist of the method:
as §1

Another test has as its target Ephrin type-A receptor 2 (Homo sapiens, UniProt P29317). The experiment in a line: Inhibition of EphA2 expressed in Bac-to-Bac Baculovirus expression system using poly(Glu-Tyr)4:1 as substrate after 60 mins by ELISA. In short, it runs like this: as §1
The target of test [8] is T1, Fibroblast growth factor receptor 1. The experiment in a line: Inhibition of FGFR1 in human BxPC3 cells assessed as reduction of Erk1/2 phosphorylation at 10 uM after 12 hrs by Western blot analysis. Conditions: BXPC-3. Type of test: cell-based. In short, it runs like this: (§3)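 BxPC3 cells plated at 3 × 10^5 per well, serum-starved 24 h, then treated 12 h with compound (1.25, 2.5, 5, 10 μM). Whole-cell lysates run on 10% SDS-PAGE and immunoblotted for phospho-FGFR1 (Tyr653/654), phospho-Erk1/2 (T202/Y204), phospho-Akt and totals, with GAPDH loading control.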
Target sequence in this assay (P11362 22-822 limits assumed): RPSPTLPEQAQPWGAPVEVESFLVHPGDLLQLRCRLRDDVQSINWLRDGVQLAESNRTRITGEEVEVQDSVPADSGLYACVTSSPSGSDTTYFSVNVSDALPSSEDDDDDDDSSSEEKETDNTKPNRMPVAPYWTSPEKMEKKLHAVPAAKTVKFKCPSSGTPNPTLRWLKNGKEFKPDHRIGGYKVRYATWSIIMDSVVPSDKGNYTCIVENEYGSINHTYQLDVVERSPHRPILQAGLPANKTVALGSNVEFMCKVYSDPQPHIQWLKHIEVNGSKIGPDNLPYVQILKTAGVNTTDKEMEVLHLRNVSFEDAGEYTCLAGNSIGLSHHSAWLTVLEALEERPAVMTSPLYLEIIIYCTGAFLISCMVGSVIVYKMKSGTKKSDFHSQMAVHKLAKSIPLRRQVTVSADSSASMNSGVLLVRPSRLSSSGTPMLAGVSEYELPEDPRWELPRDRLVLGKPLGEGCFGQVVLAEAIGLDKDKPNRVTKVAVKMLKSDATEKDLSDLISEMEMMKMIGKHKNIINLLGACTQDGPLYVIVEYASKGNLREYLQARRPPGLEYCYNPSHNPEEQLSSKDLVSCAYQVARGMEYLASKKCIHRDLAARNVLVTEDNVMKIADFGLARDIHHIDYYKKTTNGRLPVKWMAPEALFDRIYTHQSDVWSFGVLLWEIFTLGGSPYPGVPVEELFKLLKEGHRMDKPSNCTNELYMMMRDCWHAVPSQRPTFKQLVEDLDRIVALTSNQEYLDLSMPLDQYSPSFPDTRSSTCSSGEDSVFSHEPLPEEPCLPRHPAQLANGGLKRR
Background: Immunoblotting shows a protein as a band on a membrane.

In test [9] the target is Vascular endothelial growth factor receptor 1 (Homo sapiens, UniProt P17948). The experiment in a line: Inhibition of VEGFR1 using poly(Glu-Tyr)4:1 as substrate measured after 60 mins by ELISA. In short, it runs like this: as §1
Test [10] has as its target Insulin-like growth factor 1 receptor (Homo sapiens, UniProt P08069). Put plainly: Inhibition of IGF1R expressed in Bac-to-Bac Baculovirus expression system using poly(Glu-Tyr)4:1 as substrate after 60 mins by ELISA. The gist of the method:
as §1

The target in test [11] is Fibroblast growth factor receptor 2 (Homo sapiens, UniProt P21802). The experiment in a line: Inhibition of FGFR2 using poly(Glu-Tyr)4:1 as substrate after 60 mins by ELISA. The gist of the method: as §1
Sequence of Fibroblast growth factor receptor 2 (P21802 whole entry): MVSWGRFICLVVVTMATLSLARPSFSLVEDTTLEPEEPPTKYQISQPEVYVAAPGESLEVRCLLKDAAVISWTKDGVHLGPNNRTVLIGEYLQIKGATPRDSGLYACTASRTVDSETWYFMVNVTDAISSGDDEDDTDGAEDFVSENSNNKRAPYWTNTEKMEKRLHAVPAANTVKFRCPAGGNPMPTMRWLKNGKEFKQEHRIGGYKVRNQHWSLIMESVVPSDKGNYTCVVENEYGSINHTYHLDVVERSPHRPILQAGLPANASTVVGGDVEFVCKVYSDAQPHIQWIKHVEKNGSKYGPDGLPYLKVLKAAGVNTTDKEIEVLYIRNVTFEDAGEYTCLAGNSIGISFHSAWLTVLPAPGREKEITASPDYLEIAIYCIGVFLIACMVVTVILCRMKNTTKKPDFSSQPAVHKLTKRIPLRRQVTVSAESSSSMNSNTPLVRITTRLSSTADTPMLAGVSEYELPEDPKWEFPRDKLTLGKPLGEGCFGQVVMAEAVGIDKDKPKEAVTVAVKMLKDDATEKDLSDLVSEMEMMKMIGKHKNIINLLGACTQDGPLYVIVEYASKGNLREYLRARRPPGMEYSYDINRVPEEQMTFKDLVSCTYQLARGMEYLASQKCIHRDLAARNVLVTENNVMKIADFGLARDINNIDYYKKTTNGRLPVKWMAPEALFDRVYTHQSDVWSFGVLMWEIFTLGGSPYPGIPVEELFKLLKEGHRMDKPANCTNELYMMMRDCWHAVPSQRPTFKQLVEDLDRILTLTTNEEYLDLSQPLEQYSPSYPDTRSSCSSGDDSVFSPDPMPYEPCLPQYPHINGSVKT
Test [12] has as its target T1, Fibroblast growth factor receptor 1. The experiment in a line: Inhibition of FGFR1 in human BxPC3 cells assessed as reduction of Akt phosphorylation at 10 uM after 12 hrs by Western blot analysis. It is filed as cell-based. Conditions: BXPC-3. The gist of the method:
as §3
Target sequence in this assay (P11362 22-822 limits assumed): as the sequence (P11362 22-822 limits assumed) above

For test [13], the target named is Proto-oncogene tyrosine-protein kinase Src (Homo sapiens, UniProt P12931). The experiment in a line: Inhibition of c-Src expressed in Bac-to-Bac Baculovirus expression system using poly(Glu-Tyr)4:1 as substrate after 60 mins by ELISA. In short, it runs like this:
as §1

Test [14] addresses T1, Fibroblast growth factor receptor 1. The experiment in a line: Inhibition of FGFR1 in human BxPC3 cells assessed as reduction of Erk1/2 phosphorylation after 12 hrs by Western blot analysis. Type of test: cell-based. The following applies: BXPC-3. In short, it runs like this: as §3
Target sequence in this assay (P11362 22-822 limits assumed): as above
Test [15] has as its target Tyrosine-protein kinase ABL1 (Homo sapiens, UniProt P00519). The experiment in a line: Inhibition of Abl using poly(Glu-Tyr)4:1 as substrate after 60 mins by ELISA. In short, it runs like this:
as §1

The next test deals with WI-38. Put plainly: Antiproliferative activity against human WI38 cells expressing FGFR after 72 hrs by SRB assay. Type of test: cell-based. The following applies: WI-38, 72 h. The gist of the method:
as §2

Test [16] has as its target Platelet-derived growth factor receptor beta (Homo sapiens, UniProt P09619). The experiment in a line: Inhibition of PDGFRbeta using poly(Glu-Tyr)4:1 as substrate after 60 mins by ELISA. The gist of the method: as §1
The target of test [17] is Proto-oncogene tyrosine-protein kinase receptor Ret (Homo sapiens, UniProt P07949). The experiment in a line: Inhibition of RET expressed in Bac-to-Bac Baculovirus expression system using poly(Glu-Tyr)4:1 as substrate after 60 mins by ELISA. The gist of the method:
as §1

Structures are written as SMILES. Calls of active or inactive are those of the source. No cut-off for these calls is given here.

Sequence of Proto-oncogene tyrosine-protein kinase Src (P12931 2-536 limits assumed): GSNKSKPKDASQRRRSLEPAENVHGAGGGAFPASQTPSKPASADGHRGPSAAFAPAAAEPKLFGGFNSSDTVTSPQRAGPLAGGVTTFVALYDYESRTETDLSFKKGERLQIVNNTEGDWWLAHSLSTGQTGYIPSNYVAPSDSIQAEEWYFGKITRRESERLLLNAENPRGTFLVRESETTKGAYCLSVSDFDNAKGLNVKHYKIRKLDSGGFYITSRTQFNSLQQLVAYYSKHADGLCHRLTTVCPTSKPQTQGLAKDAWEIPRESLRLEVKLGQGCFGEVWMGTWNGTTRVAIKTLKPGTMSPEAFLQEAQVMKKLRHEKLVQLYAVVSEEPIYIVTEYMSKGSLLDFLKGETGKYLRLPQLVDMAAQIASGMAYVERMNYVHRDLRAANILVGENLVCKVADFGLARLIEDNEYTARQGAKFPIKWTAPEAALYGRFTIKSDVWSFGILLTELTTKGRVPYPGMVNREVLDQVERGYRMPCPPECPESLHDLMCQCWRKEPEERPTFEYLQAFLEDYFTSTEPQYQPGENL
Sequence of Mast/stem cell growth factor receptor Kit (P10721 whole entry): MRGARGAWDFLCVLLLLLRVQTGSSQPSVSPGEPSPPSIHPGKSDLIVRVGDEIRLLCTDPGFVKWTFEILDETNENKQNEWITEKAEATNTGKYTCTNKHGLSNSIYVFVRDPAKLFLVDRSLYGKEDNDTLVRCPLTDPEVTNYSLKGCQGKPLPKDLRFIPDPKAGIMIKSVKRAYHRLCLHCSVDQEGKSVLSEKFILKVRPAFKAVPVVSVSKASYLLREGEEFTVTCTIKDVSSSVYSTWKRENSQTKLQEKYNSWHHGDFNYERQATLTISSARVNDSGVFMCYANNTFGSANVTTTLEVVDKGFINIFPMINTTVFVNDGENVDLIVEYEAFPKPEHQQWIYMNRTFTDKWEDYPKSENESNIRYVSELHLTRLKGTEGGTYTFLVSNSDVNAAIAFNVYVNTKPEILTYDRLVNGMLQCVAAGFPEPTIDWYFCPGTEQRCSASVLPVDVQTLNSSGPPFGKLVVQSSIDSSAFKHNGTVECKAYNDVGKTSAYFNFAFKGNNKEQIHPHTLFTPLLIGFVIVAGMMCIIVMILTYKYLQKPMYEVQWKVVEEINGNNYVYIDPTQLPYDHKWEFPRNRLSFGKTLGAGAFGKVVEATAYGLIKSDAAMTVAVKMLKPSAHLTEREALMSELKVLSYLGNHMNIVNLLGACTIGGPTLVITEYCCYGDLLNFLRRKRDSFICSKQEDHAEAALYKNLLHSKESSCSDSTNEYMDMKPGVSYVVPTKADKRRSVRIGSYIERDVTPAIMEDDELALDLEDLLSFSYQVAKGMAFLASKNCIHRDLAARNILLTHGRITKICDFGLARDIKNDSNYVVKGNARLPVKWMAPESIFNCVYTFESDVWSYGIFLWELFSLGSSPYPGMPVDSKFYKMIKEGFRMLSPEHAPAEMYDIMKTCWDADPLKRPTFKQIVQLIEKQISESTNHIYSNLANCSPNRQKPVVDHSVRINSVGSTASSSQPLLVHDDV
Sequence of Fibroblast growth factor receptor 4 (P22455 whole entry): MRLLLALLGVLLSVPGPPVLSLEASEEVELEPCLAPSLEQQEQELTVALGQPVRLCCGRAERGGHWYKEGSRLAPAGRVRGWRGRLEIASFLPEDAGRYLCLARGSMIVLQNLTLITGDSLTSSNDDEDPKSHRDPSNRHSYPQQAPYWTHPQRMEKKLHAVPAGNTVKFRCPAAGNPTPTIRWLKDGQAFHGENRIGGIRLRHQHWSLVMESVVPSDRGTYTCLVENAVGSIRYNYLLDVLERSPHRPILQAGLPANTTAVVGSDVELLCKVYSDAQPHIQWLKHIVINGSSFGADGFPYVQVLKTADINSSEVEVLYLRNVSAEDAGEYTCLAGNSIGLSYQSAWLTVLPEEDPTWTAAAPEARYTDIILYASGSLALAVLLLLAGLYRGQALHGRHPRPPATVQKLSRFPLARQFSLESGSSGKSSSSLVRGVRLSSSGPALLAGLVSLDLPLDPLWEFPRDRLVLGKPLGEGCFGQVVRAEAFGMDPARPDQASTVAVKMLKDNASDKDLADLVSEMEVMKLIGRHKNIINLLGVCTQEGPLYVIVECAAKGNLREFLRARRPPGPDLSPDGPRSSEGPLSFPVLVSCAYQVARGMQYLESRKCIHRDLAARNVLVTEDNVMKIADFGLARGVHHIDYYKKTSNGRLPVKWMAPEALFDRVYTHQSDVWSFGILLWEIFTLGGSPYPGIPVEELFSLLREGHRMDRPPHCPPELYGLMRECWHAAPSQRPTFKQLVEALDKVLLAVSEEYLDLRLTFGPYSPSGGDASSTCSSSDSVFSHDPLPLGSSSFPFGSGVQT

As for `CCOC(=O)C1=C2C(=NC1=O)c1cccc3cccc2c13`, the IC50 in test [1] is greater than 10 µM; in [2], greater than 10 µM; in test [3], greater than 10 µM; in the test on BXPC-3, 4.7 µM; in test [4], 0.074 µM; in the test on T-24 it was 2.9 µM. Also, the IC50 in [5] is greater than 10 µM; in [6], 4.6 µM; against Ephrin type-B receptor 2, greater than 10 µM; in test [7], greater than 10 µM; against Ephrin type-A receptor 2, greater than 10 µM; in test [9], 3.2 µM. The IC50 was greater than 10 µM in [10]; greater than 10 µM in test [11]; greater than 10 µM in test [13]; greater than 10 µM in [15]; 6.2 µM in the test with WI-38; greater than 10 µM in test [16]. The IC50 in test [17] is greater than 10 µM. The inhibition entry in [8] was “Active”. Further, in [12], the inhibition result is “inactive”. The inhibition entry in [14] is “Dose-dependent effect”.
